Source: PubChem BioAssay (several laboratories)
Hits are enriched below; roughly 1% of the tested compounds scored in any of these assays.
GSIS activator – GLuc luminescence reporter in INS-1E cells, primary screen for activators of glucose-dependent secretion of insulin; INS-1E GLuc reporter insulin secretion, 2-3 h; activation, % at 16.6 µM; 370,000 tested, 0.61% active; AID 743287, 2014;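 active = lowest replicate activation of at least 40%, so every replicate reaches that level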;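 note: 0% = median of neutral control wells and 100% = median of IBMX positive control wells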
XiGFP reactiv – activators of inactive X chromosome reactivation, primary screen, imaging, XiGFP fibroblasts, GFP high-content imaging, set 2 | 360,000 tested, 0.055% active | activation, % at 7.58 µM | XiGFP mouse fibroblasts, % GFP-positive cells imaging, 3 d; cells co-treated with 5-aza-dC sensitizer; scaled so ellipticine positive control = 100%;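 active = mean normalized replicate activation at least 10% and every replicate at or above 10%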;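 note: 0% = median of on-plate neutral control wells and 100% = ellipticine 6 µM median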
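assay system = SV40-immortalized XiGFP fibroblast cells, line 68-5-11 | buffer or medium = DMEM plus 5-aza-dC sensitizer | doses = single-point pinned compound dosing | times = 3-day compound exposure, then 15 min fixation at room temperature | benchmarks = positive control ellipticine, 6 µM final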
CaV13 ICDI inh – Disruptors of the CACNA1D IQ motif to Ca2+-dependent inactivation inhibitor domain association, primary screening, Förster resonance energy transfer in intact living … | HEK cells, CFP/YFP FRET ICDI-IQ, plate reader, 10 min; percent FRET-ratio fall versus neutral wells | inhibition, % at 12.3 µM | 340,000 tested, 0.098% active | AID 743397;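 active = mean replicate inhibition of at least 30% and at least 1% of replicates passing that level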;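 note: 0% = median of the neutral control wells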
FXN GAA850 act – FXN promoter activators, primary screen, cell-based, luciferase luminescence, HEK293 lucGAA850. 360,000 tested, 0.56% active. activation, % at 6 µM. HEK293 lucGAA850 FXN promoter luciferase reporter, 24 h; percent of 10 µM SAHA response;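 active = activation above the average of all compounds screened plus 3 SD, cutoff fixed separately per campaign, cut at about 7.5% in these data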;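 note: 0% = DMSO wells and 100% = 10 µM SAHA wells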
GAA30 FXN cntr – GAA30 FXN promoter activators, confirmation, counter-screen for GAA850 frataxin promoter activator project, cell-based, luminescence, HEK293, lucGAA30, triplicate; shares compounds with FXN GAA850 act; HEK293 lucGAA30 FXN promoter luciferase, 24 h; DMSO = 0%, 5 µM ipriflavone = 100%; activation, % at 6 µM; 1,900 tested, 66% active; AID 588350, 2011;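 active = mean activation above the mean of solvent-only control wells plus 3 SD, cut at about 22% in these data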;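 note: counterscreen of GAA850 promoter hits where activity marks nonselective or luminescence artifacts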
FXN GAA850 conf – FXN GAA850 promoter activators in reporter cells, confirmation, cell-based, luminescence, HEK293 lucGAA850, triplicate; HEK293 lucGAA850 FXN promoter luciferase reporter, 24 h; 100% = activation by SAHA; AID 588351, 2011; activation, % at 6 µM; shares compounds with FXN GAA850 act; 1,900 tested, 86% active;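 active = mean activation above a set limit taken from the primary screen, cut at about 8% in these data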;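 note: 0% = DMSO wells and 100% = 10 µM SAHA wells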
* hit, by the source's call; / = no result shown.

SMILES	GSIS activator	XiGFP reactiv	CaV13 ICDI inh	FXN GAA850 act	GAA30 FXN cntr	FXN GAA850 conf
CCOc1ccc(-c2nc(CCl)cs2)cc1	1	/	-15	7.6*	114*	37*
CCOC(=O)C1=C(COC(=O)/C=C/c2ccccc2Cl)NC(=O)NC1C (configuration not stated)	12	0	/	8.0*	49*	19*
CC(=O)Nc1ccc(/C=N/N2CCCCC2)cc1	19	0	-5	7.6*	86*	29*
Cn1cncc1C#Cc1ccc2c(=O)c3ccccc3oc2c1	3	0	-5	7.9*	67*	40*
COc1ccc(C2=NN(c3ccc(C(=O)O)cc3)C(c3ccc(OC)c(OC)c3)C2)cc1 (configuration not stated)	53*	0	-3	11*	31*	19*
CCC(=O)N(C)C[C@@H]1Oc2ncc(-c3ccc(F)cc3)cc2C(=O)N([C@@H](C)CO)C[C@H]1C	13	-1	/	/	/	/
CCCc1cc(CCC)n2nc(N)nc2n1	28	0	-6	4	/	/
COc1ccc(C2=Nn3c(nnc3-c3cccnc3)SC2)cc1OC	/	/	-9	15*	31*	20*
O=C(C=Cc1ccco1)c1ccco1	-3	0	-5	2	/	/
Cc1ccccc1CC1(C)C(=O)Nc2ccc(S(=O)(=O)NC3CCCCC3)cc21 (configuration not stated)	-45	0	-11	2	/	/
Cc1ccc(S(=O)(=O)N2CCC(=O)N(CCOC(=O)Nc3cccc(Cl)c3)CC2)cc1	-47	0	-5	9.4*	42*	19*
CCOc1c(Cl)cc(C(=O)NCCN2CCCCC2)cc1Cl	-3	/	-6	13*	9	6
Clc1nc2sccn2c1/C=N/n1cnc2ccccc21	2	/	-10	9.1*	82*	32*
O=C1Nc2ccccc2Nc2ccccc21	3	0	-10	-1	/	/
COc1ccc(-c2ccc(C#N)c(SCC(=O)NC3CC3)n2)cc1OC	/	0	-20	2	/	/
CCn1c(SCc2ccccc2Cl)nc2nc3c(cc2c1=O)CCCC3	1	0	-3	7.8*	10	12*
O=C(O)c1ccc(N/N=C/c2ccnc3ccccc23)cc1	11	0	-7	9.3*	93*	32*
Cc1ccc(/C=C2\SC(=S)N(CCCC(=O)Nc3nccs3)C2=O)cc1	/	0	-15	-2	/	/
Cc1cc2nc(-c3ccc(NC(=O)C(C)C)cc3)oc2cc1C	30	/	/	8.5*	102*	37*
COc1ccc(/C=N\NC(=O)c2sccc2C)cc1Cn1nc(C)cc1C	-23	0	-3	8.1*	42*	22*
COc1ccccc1C(=O)N=c1sc2c(C)ccc(OC)c2n1C	6	0	-3	9.5*	82*	32*
CC(C)N1C(=O)S/C(=C\c2ccc(-c3ccc(Cl)c(C(=O)O)c3)o2)C1=O	-2	0	-6	8.2*	116*	38*
O=C(Nc1ccccc1)Nc1nc(-c2ccccc2)cs1	/	0	-4	-2	/	/
